Test results: ChEMBL document CHEMBL4145586, “Hinduchelins A-D, Noncytotoxic Catechol Derivatives from Streptoalloteichus hindustanus” (J Nat Prod, 2018)
Calls of active or inactive are those of the source. The rule behind the calls is not given here.

Experiments:
HL-60 = assay: Cytotoxicity against human HL60 cells assessed as effect on cell viability at 50 uM after 48 hrs by MTT assay; format: cell-based; settings: hl-60, 48 h
MCF7 = assay: Cytotoxicity against human MCF7 cells assessed as effect on cell viability at 50 uM after 48 hrs by MTT assay; format: cell-based; settings: mcf7, 48 h
SMMC-7721 = assay: Cytotoxicity against human SMMC7721 cells assessed as effect on cell viability at 50 uM after 48 hrs by MTT assay; format: cell-based; settings: smmc-7721, 48 h
SW480 = assay: Cytotoxicity against human SW480 cells assessed as effect on cell viability at 50 uM after 48 hrs by MTT assay; format: cell-based; settings: sw480, 48 h
A549 = assay: Cytotoxicity against human A549 cells assessed as effect on cell viability at 50 uM after 48 hrs by MTT assay; format: cell-based; settings: a549, 48 h
[1] = Metal chelating activity assessed as iron-compound complex formation by measuring increase in pyoverdine production in Pseudomonas aeruginosa PAO1 at 50 uM by fluorescence assay
Outline: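 PAO1 grown overnight in LB broth at 37 °C with shaking, then diluted to OD600 0.02 in ABTGC medium. Pyoverdine fluorescence was read on a plate reader, normalized to OD600 and reported as relative fluorescence units.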

Activity [1]	SMILES	Activity (HL-60)	Activity (MCF7)	Activity (SMMC-7721)	Activity (SW480)	Activity (A549)
–	COc1cccc(-c2nc(C(=O)NCCc3ccccc3O)c(C)o2)c1OC	Non-Toxic	Non-Toxic	Non-Toxic	Non-Toxic	Non-Toxic
–	COc1cccc(-c2nc(C(=O)NCCc3ccccc3O)c(C)o2)c1O	Non-Toxic	Non-Toxic	Non-Toxic	Non-Toxic	Non-Toxic
–	COc1cccc(-c2nc(C(=O)NC[C@@H](O)c3ccccc3)c(C)o2)c1OC	Non-Toxic	Non-Toxic	Non-Toxic	Non-Toxic	Non-Toxic
Active	COc1cccc(-c2nc(C(=O)NCCc3ccccc3)c(C)o2)c1O	Non-Toxic	Non-Toxic	Non-Toxic	Non-Toxic	Non-Toxic
